Structures are written as SMILES. Active and inactive are the calls of the source. No cut-off for these calls is given here. Starred links: 1 amine or outer side, 2 acyl side, 3 side chain; linkers in the order of their positions; H or OH if unused. Positions of bridges follow the written chain, without caps; N, C: chain ends. Non-standard residues stand in square brackets, D forms with d. Residues, ends and D or L forms follow the SMILES beside them. *: point of attachment. hTyr(3S-OH,4S-OH,3'-OSO3H) = N[C@H](C(=O)O)[C@H](O)[C@@H](O)c1ccc(O)c(OS(=O)(=O)O)c1; Orn(4R-OH,5R-OH) = O=C([C@H](C[C@@H](O)[C@@H](O)N[*:3])N[*:1])[*:2]; Pro(3S-OH,4S-Me) = C[C@H]1CN[C@H](C(=O)O)[C@H]1O; X1 = CCCCCOc1ccc(-c2cc(-c3ccc(C(=O)*)cc3)no2)cc1; Gln(3R-OH) = NC(=O)C[C@@H](O)[C@H](N)C(=O)O; Hyp = O=C(O)[C@@H]1C[C@@H](O)CN1

The values below come from ChEMBL document CHEMBL1275536, “Efficacy of single-dose liposomal amphotericin B or micafungin prophylaxis in a neutropenic murine model of invasive pulmonary aspergillosis” (2008).

The test system of test [1] is Aspergillus fumigatus. Briefly: Antifungal activity against Aspergillus fumigatus 293 by broth-microdilution. As to conditions: read-out: MEC. Format: functional. Summed up: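 Broth microdilution following CLSI (NCCLS) approved standard M38-A. Amphotericin B read as MIC; micafungin read as minimum effective concentration.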
Test [2] deals with Aspergillus fumigatus. Briefly: Antifungal activity against Aspergillus fumigatus 293 infected in neutropenic BALB/c mouse lung assessed as log reduction in fungal burden at 5 mg/kg, ip administered as single dose 24 hrs before infection. It counts as functional. As to conditions: route intraperitoneal. Summed up:
(§1)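 Same neutropenic BALB/c intranasal-challenge model; single i.p. dose in D5W given 24 h pre-infection; D5W controls. Lungs from 10-20 mice/group taken at day +7, or earlier at moribund euthanasia. A. fumigatus DNA quantified by real-time PCR as conidial equivalents; reduction expressed as log10 of median versus control.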

Test [3] deals with Aspergillus fumigatus. Description: Antifungal activity against Aspergillus fumigatus 293 by Etest. Format: functional. Put shortly: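 Susceptibility of A. fumigatus 293 by Etest. Amphotericin B read as MIC; micafungin read as minimum effective concentration.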
Test [4] concerns Aspergillus fumigatus. Briefly: Antifungal activity against Aspergillus fumigatus 293 infected in neutropenic BALB/c mouse assessed as mouse survival at 20 mg/kg, ip administered as single dose 24 hrs before infection measured after 7 days relative to untreated control. As to conditions: route intraperitoneal. Format: functional. Put shortly: (§2)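 Female BALB/c mice, 8 weeks old, 18-22 g. Neutropenia by cyclophosphamide 150 mg/kg i.p. on days −4, −1 and +3, plus cortisone acetate 250 mg/kg i.p. on day −1. Under isoflurane, 2.5 × 10^6 conidia given intranasally. Drug diluted in D5W, given once i.p. 24 h pre-infection; D5W controls; n = 20/group. Morbidity monitored 7 days; log-rank test.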

Test [5] concerns Aspergillus fumigatus. Briefly: Antifungal activity against Aspergillus fumigatus 293 infected in neutropenic BALB/c mouse lung assessed as log reduction in fungal burden at 20 mg/kg, ip administered as single dose 24 hrs before infection. Format: functional. As to conditions: route intraperitoneal. Summed up: as §1
Test [6] has as its system Aspergillus fumigatus. Description: Antifungal activity against Aspergillus fumigatus 293 infected in neutropenic BALB/c mouse lung assessed as swollen dysmorphic hyphal clusters at 10 mg/kg, ip administered as single dose 24 hrs before infection by light microscopy. It counts as functional, organism-based. More on the design: dose 10 mg/kg. Summed up: (§3)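 Repeat experiments in the neutropenic intranasal-challenge model, five mice per dose, single i.p. dose 24 h pre-infection. Day +7 lungs fixed in 10% formaldehyde and stained with Grocott methenamine silver. Hyphal morphology and density assessed by light microscopy at ×100 and ×400.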

Test [7] concerns Aspergillus fumigatus. Description: Antifungal activity against Aspergillus fumigatus 293 infected in neutropenic BALB/c mouse assessed as mouse survival at 5 mg/kg, ip administered as single dose 24 hrs prior to infection measured after 7 days relative to untreated control. Format: functional. As to conditions: route intraperitoneal. Summed up:
as §2

Test [8] has as its system Aspergillus fumigatus. Description: Antifungal activity against Aspergillus fumigatus 293 infected in neutropenic BALB/c mouse lung assessed as swollen dysmorphic hyphal clusters at 20 mg/kg, ip administered as single dose 24 hrs before infection by light microscopy. More on the design: dose 20 mg/kg. It counts as functional, organism-based. Put shortly:
as §3

For test [9], the system named is Aspergillus fumigatus. Description: Antifungal activity against Aspergillus fumigatus 293 infected in neutropenic BALB/c mouse lung assessed as log reduction in fungal burden at 10 mg/kg, ip administered as single dose 24 hrs before infection. Format: functional. As to conditions: route intraperitoneal. Summed up:
as §1

`C[C@@H]1[C@H](O)[C@@H](C)/C=C/C=C/C=C/C=C/C=C/C=C/C=C/[C@H](O[C@@H]2O[C@H](C)[C@@H](O)[C@H](N)[C@@H]2O)C[C@@H]2O[C@](O)(C[C@@H](O)C[C@@H](O)[C@H](O)CC[C@@H](O)C[C@@H](O)CC(=O)O[C@H]1C)C[C@H](O)[C@H]2C(=O)O` [AMPHOTERICIN B]: the minimal effective concentration in the test with Aspergillus fumigatus [1] came out at 0.25 µg/mL.
As for `CCCCCOc1ccc(-c2cc(-c3ccc(C(=O)N[C@H]4C[C@@H](O)[C@@H](O)NC(=O)[C@@H]5[C@@H](O)[C@@H](C)CN5C(=O)[C@H]([C@H](O)CC(N)=O)NC(=O)[C@H]([C@H](O)[C@@H](O)c5ccc(O)c(OS(=O)(=O)O)c5)NC(=O)[C@@H]5C[C@@H](O)CN5C(=O)[C@H]([C@@H](C)O)NC4=O)cc3)no2)cc1` [MICAFUNGIN] (X1-[Orn(4R-OH,5R-OH)]T[Hyp][hTyr(3S-OH,4S-OH,3'-OSO3H)][Gln(3R-OH)][Pro(3S-OH,4S-Me)]; lactam 1-C), the FC was 1.3 in the test with Aspergillus fumigatus [2], 0.7 with Aspergillus fumigatus [5] and 1.3 in the test with Aspergillus fumigatus [9]. This compound displayed an MEC in the test with Aspergillus fumigatus [3] of 0.25 µg/mL. Moreover, the Activity with Aspergillus fumigatus [4] and with Aspergillus fumigatus [7] was 55% throughout. For the same compound, in the test on Aspergillus fumigatus [1], the minimal effective concentration amounted to 0.25 µg/mL. Besides, the result in the test with Aspergillus fumigatus [6] and with Aspergillus fumigatus [8] was Active.
